The text below walks through data of ChEMBL document CHEMBL4376872, “Scaffold Hopping of Natural Product Evodiamine: Discovery of a Novel Antitumor Scaffold with Excellent Potency against Colon Cancer” (J Med Chem, 2020).

The source made the active and inactive calls. The calls are words filed in the database; no cut-off is given here.

The test system of series [1] is HCT-116. In words: Antiproliferative activity against human HCT116 cells assessed as reduction in cell viability incubated for 72 hrs by CCK8 assay. The series is classed as functional, cell-based. The settings on record: HCT-116, 72 h.
The test system of series [2] is HCT-116. Description: Antitumor activity against human HCT116 cells xenografted in mouse assessed as reduction in tumor growth at 16 mg/kg, ip qd for 21 days administration starting from 10 days after tumor cell implantation measured every 2 or 4 days till the end of the treatment period relative to control. The format is functional. The settings on record: HCT-116, ip, read-out: TGI. The gist of the method: (§1)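 HCT116 xenografts in nude mice; intraperitoneal dosing on 21 consecutive days; tumour growth inhibition (TGI) versus untreated control, with body weight recorded. n = 6 mice per group; mean ± SEM; significance by Student's t test versus control.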
(A xenograft is tissue or cells of one species grown in another, often human tumour cells in immunodeficient mice.)

The test system of a further series is MDA-MB-435. In words: Antiproliferative activity against human MDA-MB-435 cells assessed as reduction in cell viability incubated for 72 hrs by CCK8 assay. The series is classed as functional, cell-based. The settings on record: MDA-MB-435, 72 h. On the technique in general: Tetrazolium assays rely on reduction of a dye to a coloured formazan, in cell work by metabolically active cells.

For a further series, the system named is A549. Description: Antiproliferative activity against human A549 cells assessed as reduction in cell viability incubated for 72 hrs by CCK8 assay. The settings on record: A549, 72 h. The format is functional, cell-based.
Series [3] is described as follows: Aqueous solubility of compound at pH 7.4. The series is classed as physicochemical.
Series [4] can be described thus: Toxicity in mouse xenografted with human HCT116 cells assessed as reduction in body weight at 16 mg/kg, ip qd for 21 days administration starting from 10 days after tumor cell implantation measured every 2 or 4 days till the end of the treatment period. The settings on record: in vivo. The format is organism-based. The essentials:
(§2)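 Nude mice bearing HCT116 xenografts were given intraperitoneal doses on 21 consecutive days, with n = 6 per group including an untreated control group. Body weight was recorded to assess toxicity. Data are mean ± SEM, compared with the control group by Student's t test.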

The test system of the next series is SK-HEP1. Description: Antiproliferative activity against human SKHEP1 cells assessed as reduction in cell viability incubated for 72 hrs by CCK8 assay. The series is classed as functional, cell-based. The settings on record: SK-HEP1, 72 h.
Series [5] can be described thus: Antiproliferative activity against human MV-3 cells assessed as reduction in cell viability incubated for 72 hrs by CCK8 assay. The series is classed as functional, cell-based. The settings on record: MV-3, 72 h.
Another series deals with K562. Description: Antiproliferative activity against human K562 cells assessed as reduction in cell viability incubated for 72 hrs by CCK8 assay. The settings on record: K562, 72 h. The series is classed as functional, cell-based.
A further series deals with BEL-7404 tumor cell line. Description: Antiproliferative activity against human Bel7404 cells assessed as reduction in cell viability incubated for 72 hrs by CCK8 assay. The format is functional, cell-based. The settings on record: BEL-7404, 72 h.
A short description of series [6]: Antiproliferative activity against human SW579 cells assessed as reduction in cell viability incubated for 72 hrs by CCK8 assay. The series is classed as functional, cell-based. The settings on record: SW579, 72 h.
In the next series the test system is NCI-H446. Description: Antiproliferative activity against human NCI-H446 cells assessed as reduction in cell viability incubated for 72 hrs by CCK8 assay. The settings on record: NCI-H446, 72 h. The format is functional, cell-based.
For the next series, the system named is PC-3. In words: Antiproliferative activity against human PC3 cells assessed as reduction in cell viability incubated for 72 hrs by CCK8 assay. The format is functional, cell-based. The settings on record: PC-3, 72 h.
Series [7] addresses T1, DNA topoisomerase 1 (Escherichia coli (strain K12)) (UniProt P06612).
T1 sequence (whole entry): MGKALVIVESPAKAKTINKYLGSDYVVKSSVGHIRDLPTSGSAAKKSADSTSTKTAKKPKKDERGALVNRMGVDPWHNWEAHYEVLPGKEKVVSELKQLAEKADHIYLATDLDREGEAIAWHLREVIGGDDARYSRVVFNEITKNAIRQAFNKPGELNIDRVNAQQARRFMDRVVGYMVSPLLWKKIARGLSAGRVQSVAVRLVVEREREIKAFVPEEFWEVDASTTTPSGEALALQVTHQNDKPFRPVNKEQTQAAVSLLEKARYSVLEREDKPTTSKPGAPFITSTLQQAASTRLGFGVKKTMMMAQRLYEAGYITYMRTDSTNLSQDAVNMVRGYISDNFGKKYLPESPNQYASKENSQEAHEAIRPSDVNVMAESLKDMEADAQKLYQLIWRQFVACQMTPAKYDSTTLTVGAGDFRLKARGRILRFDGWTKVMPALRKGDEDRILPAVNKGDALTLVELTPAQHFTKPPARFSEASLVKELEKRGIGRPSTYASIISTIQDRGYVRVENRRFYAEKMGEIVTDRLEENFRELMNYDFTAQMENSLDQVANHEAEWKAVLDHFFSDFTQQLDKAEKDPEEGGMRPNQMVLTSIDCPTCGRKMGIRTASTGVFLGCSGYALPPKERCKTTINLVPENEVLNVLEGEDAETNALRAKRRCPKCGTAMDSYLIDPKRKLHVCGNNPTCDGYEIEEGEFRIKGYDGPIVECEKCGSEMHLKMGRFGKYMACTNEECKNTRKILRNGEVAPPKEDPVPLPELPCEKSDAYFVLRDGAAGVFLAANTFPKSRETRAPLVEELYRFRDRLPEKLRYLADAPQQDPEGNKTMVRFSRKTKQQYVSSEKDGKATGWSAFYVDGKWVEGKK
In words: Poison activity at Escherichia coli Top1 assessed as increase in […] band intensity at 100 uM using supercoiled pUC19 plasmid DNA as substrate incubated for 30 mins by agarose gel electrophoresis analysis. The essentials:
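Supercoiled pUC19 plasmid DNA incubated with Top1 and test compound at 100, 50, 25 and 12.5 μM. Lanes: DNA alone, DNA + Top1, and DNA + Top1 + camptothecin (100 μM) as reference. Products resolved on gel to follow Top1-mediated relaxation.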

Series [8] concerns the target DNA topoisomerase 2-alpha (Homo sapiens) (UniProt P11388). Description: Inhibition of human Top2alpha assessed as decrease in relaxation of supercoiled pBR322 plasmid DNA at 100 uM using supercoiled pBR322 plasmid DNA as substrate incubated for 30 mins by agarose gel electrophoresis analysis.
Series [9] deals with T1, DNA topoisomerase 1 (Escherichia coli (strain K12)). In words: Inhibition of Escherichia coli Top1 assessed as decrease in relaxation of supercoiled pBR322 plasmid DNA at 100 uM using supercoiled pBR322 plasmid DNA as substrate incubated for 15 mins by agarose gel electrophoresis analysis.
Series [10] relates to HCT-116. Description: Antitumor activity against human HCT116 cells xenografted in mouse assessed as reduction in tumor growth at 0.5 mg/kg, ip qd for 21 days administration starting from 10 days after tumor cell implantation measured every 2 or 4 days till the end of the treatment period relative to control. The series is classed as functional. The settings on record: HCT-116, ip, read-out: TGI. The gist of the method: as §1

The nature of series [11]: Toxicity in mouse xenografted with human HCT116 cells assessed as reduction in body weight at 0.5 mg/kg, ip qd for 21 days administration starting from 10 days after tumor cell implantation measured every 2 or 4 days till the end of the treatment period. The series is classed as organism-based. The settings on record: in vivo. The gist of the method:
as §2

Chain of DNA topoisomerase 2-alpha (Homo sapiens) (P11388 whole entry): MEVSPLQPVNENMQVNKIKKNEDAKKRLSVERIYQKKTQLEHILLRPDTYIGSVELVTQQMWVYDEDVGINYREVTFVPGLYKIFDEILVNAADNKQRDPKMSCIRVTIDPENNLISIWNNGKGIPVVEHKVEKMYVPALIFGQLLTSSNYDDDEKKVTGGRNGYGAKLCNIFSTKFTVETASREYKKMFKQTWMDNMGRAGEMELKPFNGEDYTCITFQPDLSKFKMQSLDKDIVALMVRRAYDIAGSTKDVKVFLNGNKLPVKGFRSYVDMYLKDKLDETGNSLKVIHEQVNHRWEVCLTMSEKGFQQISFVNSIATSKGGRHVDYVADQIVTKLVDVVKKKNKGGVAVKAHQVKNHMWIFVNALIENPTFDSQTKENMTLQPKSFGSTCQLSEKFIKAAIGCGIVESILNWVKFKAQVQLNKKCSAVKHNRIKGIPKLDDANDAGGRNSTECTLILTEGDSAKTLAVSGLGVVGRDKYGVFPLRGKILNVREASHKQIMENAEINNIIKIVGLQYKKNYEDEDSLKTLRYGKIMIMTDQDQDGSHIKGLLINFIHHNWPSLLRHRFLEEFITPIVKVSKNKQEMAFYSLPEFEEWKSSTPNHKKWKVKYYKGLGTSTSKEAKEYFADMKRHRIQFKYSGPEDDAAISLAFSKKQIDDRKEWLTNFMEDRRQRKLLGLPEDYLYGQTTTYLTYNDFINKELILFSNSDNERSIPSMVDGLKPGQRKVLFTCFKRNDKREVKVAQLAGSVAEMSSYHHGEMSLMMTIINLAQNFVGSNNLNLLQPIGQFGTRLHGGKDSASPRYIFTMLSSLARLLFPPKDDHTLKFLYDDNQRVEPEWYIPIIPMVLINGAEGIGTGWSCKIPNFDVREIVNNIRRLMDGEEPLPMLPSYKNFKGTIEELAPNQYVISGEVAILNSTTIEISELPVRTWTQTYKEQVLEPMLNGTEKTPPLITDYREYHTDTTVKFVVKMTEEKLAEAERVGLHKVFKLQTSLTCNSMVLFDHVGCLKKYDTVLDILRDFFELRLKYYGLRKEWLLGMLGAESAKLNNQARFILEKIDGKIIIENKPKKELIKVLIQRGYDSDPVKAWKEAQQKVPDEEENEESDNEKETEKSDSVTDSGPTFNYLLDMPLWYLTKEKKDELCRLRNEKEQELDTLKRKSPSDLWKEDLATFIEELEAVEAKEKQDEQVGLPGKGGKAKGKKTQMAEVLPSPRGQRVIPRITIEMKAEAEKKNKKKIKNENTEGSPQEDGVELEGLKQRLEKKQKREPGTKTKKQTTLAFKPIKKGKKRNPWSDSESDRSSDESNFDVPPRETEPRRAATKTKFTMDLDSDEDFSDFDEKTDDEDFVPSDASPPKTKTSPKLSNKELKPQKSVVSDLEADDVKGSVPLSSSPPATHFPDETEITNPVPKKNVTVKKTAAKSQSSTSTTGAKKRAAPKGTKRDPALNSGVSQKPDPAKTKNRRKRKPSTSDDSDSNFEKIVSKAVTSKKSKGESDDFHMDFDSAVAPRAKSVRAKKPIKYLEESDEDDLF

The term IC50 denotes the concentration needed to halve the response being measured. In general, solubility refers to the concentration that dissolves in the medium under given conditions. Low values mean a poorly soluble substance, high ones a readily soluble substance. As to `COc1ccc2c(c1)cc1n2CCn2c-1[n+](C)c1ccc(F)cc1c2=O`, the half-inhibitory concentration (IC50) in the series with HCT-116 [1] was 87.2 µM; with MDA-MB-435 it was more than 200 µM; in the series on A549 it was more than 200 µM. In the series on HCT-116 [2], the inhibition in vivo at 16 mg/kg was 66.6%. Moreover, the concentration in solution in series [3] (solubility) was 850 µg/mL. In series [4], the Activity result was “Non-Toxic”.

Consider `CC[C@@]1(O)C(=O)OCc2c1cc1n(c2=O)Cc2cc3ccccc3nc2-1` [CAMPTOTHECIN], for which the IC50 is 900 nM with SK-HEP1; 3 nM in series [5]; 0.02 µM with HCT-116 [1]; 2.7 µM in the series with MDA-MB-435; less than 3 nM with K562; 2.8 µM in the series on A549. Further, the IC50 was 400 nM with BEL-7404 tumor cell line, 700 nM in series [6], more than 200 µM in the series with NCI-H446 and 2400 nM in the series with PC-3. Besides, the result in series [7] was Active.

For the molecule `CN1c2ccccc2C(=O)N2CCn3c(cc4ccccc43)C21` (centres undefined), in series [8], the inhibition result was “inactive”. Also, the IC50 in the series on HCT-116 [1] was 47.5 to 48.5 µM; in the series with MDA-MB-435, more than 200 µM; with A549, 21.5 µM. Further, the inhibition entry in series [9] was “Active”.

On to `CC[C@@]1(O)C(=O)OCc2c1cc1n(c2=O)Cc2cc3c(CN(C)C)c(O)ccc3nc2-1` [TOPOTECAN], for which the inhibition in vivo at 0.5 mg/kg in the series on HCT-116 [10] is 68.5%. Further, the Activity result in [11] was “Toxic”.
